Assay results from ChEMBL document CHEMBL4376838, “Discovery of Novel Celastrol Derivatives as Hsp90-Cdc37 Interaction Disruptors with Antitumor Activity” (J Med Chem, 2019).
Activity calls are given as the source filed them. The calls are words filed in the database; no cut-off is given here.

Columns and labels:
[1] = Binding affinity to GSH in PBS at 100 uM assessed as reduction in absorption at 440 nm incubated up to 30 mins by UV absorption analysis
Method in brief: (§1)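 Compound (100 μM) mixed with GSH (100 μM), Cdc37 (1.5 μM) or Hsp90 (1.5 μM) in PBS containing 1% DMSO, incubated at 37 °C for 0, 5, 15 and 30 min. UV spectra scanned 200-500 nm, with absorbance at 440 nm compared against the 0 min value (A/A0). Mean ± SD, n = 3.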

[2] = target: Heat shock protein HSP 90-alpha (Homo sapiens) (UniProt P07900); experiment: Binding affinity to full length Hsp90alpha (unknown origin) assessed as reduction in absorption at 440 nm reaching equilibrium within 5 mins at 100 uM by UV absorption analysis; details: in the assay text read “within 15 mins” for “within 5 mins”; method in brief: as §1

With `CC1=C(O)C(=O)C=C2C1=CC=C1[C@@]2(C)CC[C@@]2(C)[C@@H]3C[C@](C)(C(=O)OCCCOC(=O)/C=C(\C#N)c4ccc(F)cc4)CC[C@]3(C)CC[C@]12C` the Activity [1] was “Active” and the Activity [2] was “Active”.
